ChEMBL document CHEMBL1137710, “Synthesis and in vitro antitumor activity of new quinoxaline derivatives” (2009)

Legend:
Assay type in all cases: functional
NCI-H460 [1] = assay: Anticancer activity against human NCI-H460 cells assessed as cell growth at 100 uM after 48 hrs by sulforhodamine B assay; conditions: NCI-H460, 48 h, read-out: Activity
MCF7 [2] = assay: Anticancer activity against human MCF7 cells assessed as cell growth at 100 uM after 48 hrs by sulforhodamine B assay; conditions: MCF7, 48 h, read-out: Activity
SF-268 [3] = assay: Anticancer activity against human SF268 cells assessed as cell growth at 100 uM after 48 hrs by sulforhodamine B assay; conditions: SF-268, 48 h, read-out: Activity
[4] = Growth inhibition of human […] cells after 48 hrs by sulforhodamine B assay
Procedure, shortened: (§1)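 NCI 60-human-tumor-cell-line panel, with compounds tested over a 5-log dose range. Values are taken from dose-response curves as log10 molar concentrations: GI50 is 50% net growth inhibition, TGI is total growth inhibition, and LC50 is 50% net cell death.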

A549 = assay: Growth inhibition of human A549 cells after 48 hrs by sulforhodamine B assay; conditions: A549, 48 h; procedure, shortened: as §1
NCI-H23 = assay: Growth inhibition of human NCI-H23 cells after 48 hrs by sulforhodamine B assay; conditions: NCI-H23, 48 h; procedure, shortened: as §1
NCI-H460 [5] = assay: Growth inhibition of human NCI-H460 cells after 48 hrs by sulforhodamine B assay; conditions: NCI-H460, 48 h; procedure, shortened: as §1
COLO 205 = assay: Growth inhibition of human COLO205 cells after 48 hrs by sulforhodamine B assay; conditions: COLO 205, 48 h; procedure, shortened: as §1
HCT-116 = assay: Growth inhibition of human HCT116 cells after 48 hrs by sulforhodamine B assay; conditions: HCT-116, 48 h; procedure, shortened: as §1
SW-620 = assay: Growth inhibition of human SW620 cells after 48 hrs by sulforhodamine B assay; conditions: SW-620, 48 h
Procedure, shortened: (§2)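 Run in the NCI 60-human-tumour-cell-line panel, tested over a 5-log dose range. Dose–response curves gave three values per cell line, each as a log10 molar concentration: GI50 (50% inhibition of net cell growth), TGI (total inhibition of net growth) and LC50 (50% net cell death). The mean graph midpoint is the arithmetic mean over all lines, with insensitive lines entered at the highest concentration tested.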

SF-268 [6] = assay: Growth inhibition of human SF268 cells after 48 hrs by sulforhodamine B assay; conditions: SF-268, 48 h; procedure, shortened: as §1
SF-295 = assay: Growth inhibition of human SF295 cells after 48 hrs by sulforhodamine B assay; conditions: SF-295, 48 h; procedure, shortened: as §1
SNB-19 = assay: Growth inhibition of human SNB19 cells after 48 hrs by sulforhodamine B assay; conditions: SNB-19, 48 h; procedure, shortened: as §2
U-251 = assay: Growth inhibition of human U251 cells after 48 hrs by sulforhodamine B assay; conditions: U-251, 48 h; procedure, shortened: as §2
M14 = assay: Growth inhibition of human M14 cells after 48 hrs by sulforhodamine B assay; conditions: M14, 48 h; procedure, shortened: as §1
SK-MEL-28 = assay: Growth inhibition of human SK-MEL-28 cells after 48 hrs by sulforhodamine B assay; conditions: SK-MEL-28, 48 h; procedure, shortened: as §1
SK-MEL-5 = assay: Growth inhibition of human SK-MEL-5 cells after 48 hrs by sulforhodamine B assay; conditions: SK-MEL-5, 48 h; procedure, shortened: as §1
UACC-257 = assay: Growth inhibition of human UACC257 cells after 48 hrs by sulforhodamine B assay; conditions: UACC-257, 48 h; procedure, shortened: as §2
UACC-62 = assay: Growth inhibition of human UACC62 cells after 48 hrs by sulforhodamine B assay; conditions: UACC-62, 48 h; procedure, shortened: as §2
IGROV-1 = assay: Growth inhibition of human IGROV1 cells after 48 hrs by sulforhodamine B assay; conditions: IGROV-1, 48 h; procedure, shortened: as §1
OVCAR-4 = assay: Growth inhibition of human OVCAR4 cells after 48 hrs by sulforhodamine B assay; conditions: OVCAR-4, 48 h; procedure, shortened: as §1
OVCAR-8 = assay: Growth inhibition of human OVCAR8 cells after 48 hrs by sulforhodamine B assay; conditions: OVCAR-8, 48 h; procedure, shortened: as §1
SK-OV-3 = assay: Growth inhibition of human SKOV3 cells after 48 hrs by sulforhodamine B assay; conditions: SK-OV-3, 48 h; procedure, shortened: as §1
RXF 393 = assay: Growth inhibition of human RXF393 cells after 48 hrs by sulforhodamine B assay; conditions: RXF 393, 48 h; procedure, shortened: as §1
TK-10 = assay: Growth inhibition of human TK10 cells after 48 hrs by sulforhodamine B assay; conditions: TK-10, 48 h; procedure, shortened: as §2
PC-3 = assay: Growth inhibition of human PC3 cells after 48 hrs by sulforhodamine B assay; conditions: PC-3, 48 h; procedure, shortened: as §1
DU-145 = assay: Growth inhibition of human DU145 cells after 48 hrs by sulforhodamine B assay; conditions: DU-145, 48 h; procedure, shortened: as §1
MDA-MB-231 = assay: Growth inhibition of human MDA-MB-231 cells after 48 hrs by sulforhodamine B assay; conditions: MDA-MB-231, 48 h; procedure, shortened: as §1
MDA-MB-435 = assay: Growth inhibition of human MDA-MB-435 cells after 48 hrs by sulforhodamine B assay; conditions: MDA-MB-435, 48 h; procedure, shortened: as §1
MCF7 [7] = assay: Growth inhibition of human MCF7 cells after 48 hrs by sulforhodamine B assay; conditions: MCF7, 48 h; procedure, shortened: as §1
[8] = read-out: pLC50 (the source's name) (converted)

Q: What does the source list for `COc1ccc(Oc2nc3cc(N)cc(N)c3nc2-c2ccccc2)cc1`?
A: growth at 100 µM (NCI-H460 [1]): -48%; growth at 100 µM (MCF7 [2]): -89%; growth at 100 µM (SF-268 [3]): -56%; GI50 [4]: 10.5 µM; LC50 [4]: > 100 µM; TGI ([4]; read-out: pTGI (converted)): 70.8 µM; GI50 (A549): 37.2 µM; LC50 (A549): > 100 µM; TGI (A549; read-out: pTGI (converted)): > 100 µM; GI50 (NCI-H23): 25.1 µM; LC50 (50% net cell kill concentration) (NCI-H23): > 100 µM; TGI (NCI-H23; read-out: pTGI (converted)): > 100 µM; GI50 (NCI-H460 [5]): 30.9 µM; LC50 (50% net cell kill) (NCI-H460 [5]): > 100 µM; TGI (NCI-H460 [5]; read-out: pTGI (converted)): > 100 µM; GI50 (COLO 205): > 100 µM; LC50 (50% net cell kill) (COLO 205): > 100 µM; TGI (COLO 205; read-out: pTGI (converted)): > 100 µM; GI50 (HCT-116): 28.8 µM; LC50 (concentration causing 50% net cell death) (HCT-116): > 100 µM; TGI (HCT-116; read-out: pTGI (converted)): 75.9 µM; GI50 (SW-620): 89.1 µM; CC50 (SW-620; [8]): > 100 µM; TGI (SW-620; read-out: pTGI (converted)): > 100 µM; GI50 (SF-268 [6]): 20.9 µM; LC50 (SF-268 [6]): > 100 µM; TGI (SF-268 [6]; read-out: pTGI (converted)): > 100 µM; GI50 (SF-295): 23.4 µM; LC50 (50% net cell kill) (SF-295): > 100 µM; TGI (SF-295; read-out: pTGI (converted)): 52.5 µM; GI50 (SNB-19): 64.6 µM; LC50 (SNB-19): > 100 µM; TGI (SNB-19; read-out: pTGI (converted)): > 100 µM; GI50 (U-251): 26.3 µM; LC50 (50% net cell kill) (U-251): > 100 µM; TGI (U-251; read-out: pTGI (converted)): > 100 µM; GI50 (M14): > 100 µM; CC50 (M14; [8]): > 100 µM; TGI (M14; read-out: pTGI (converted)): > 100 µM; GI50 (SK-MEL-28): 19.5 µM; CC50 (SK-MEL-28; [8]): > 100 µM; TGI (SK-MEL-28; read-out: pTGI (converted)): 49 µM; GI50 (SK-MEL-5): 44.7 µM; CC50 (SK-MEL-5; [8]): > 100 µM; TGI (SK-MEL-5; read-out: pTGI (converted)): > 100 µM; GI50 (UACC-257): > 100 µM; CC50 (UACC-257; [8]): > 100 µM; TGI (UACC-257; read-out: pTGI (converted)): > 100 µM; GI50 (UACC-62): 63.1 µM; CC50 (UACC-62; [8]): > 100 µM; TGI (UACC-62; read-out: pTGI (converted)): > 100 µM; GI50 (IGROV-1): 25.1 µM; CC50 (IGROV-1; [8]): > 100 µM; TGI (IGROV-1; read-out: pTGI (converted)): > 100 µM; GI50 (OVCAR-4): 3.72 µM; CC50 (OVCAR-4; [8]): > 100 µM; TGI (OVCAR-4; read-out: pTGI (converted)): 24.5 µM; GI50 (OVCAR-8): 32.4 µM; CC50 (OVCAR-8; [8]): > 100 µM; TGI (OVCAR-8; read-out: pTGI (converted)): > 100 µM; GI50 (SK-OV-3): 25.7 µM; CC50 (SK-OV-3; [8]): > 100 µM; TGI (SK-OV-3; read-out: pTGI (converted)): 55 µM; GI50 (RXF 393): 20 µM; CC50 (RXF 393; [8]): > 100 µM; TGI (RXF 393; read-out: pTGI (converted)): 74.1 µM; GI50 (TK-10): 53.7 µM; CC50 (TK-10; [8]): > 100 µM; TGI (TK-10; read-out: pTGI (converted)): > 100 µM; GI50 (PC-3): 15.1 µM; CC50 (PC-3; [8]): > 100 µM; TGI (PC-3; read-out: pTGI (converted)): > 100 µM; GI50 (DU-145): 69.2 µM; CC50 (DU-145; [8]): > 100 µM; TGI (DU-145; read-out: pTGI (converted)): > 100 µM; GI50 (MDA-MB-231): 20.4 µM; CC50 (MDA-MB-231; [8]): > 100 µM; TGI (MDA-MB-231; read-out: pTGI (converted)): 64.6 µM; GI50 (MDA-MB-435): 40.7 µM; CC50 (MDA-MB-435; [8]): > 100 µM; TGI (MDA-MB-435; read-out: pTGI (converted)): > 100 µM; GI50 (MCF7 [7]): 47.9 µM; CC50 (MCF7 [7]; [8]): > 100 µM; TGI (MCF7 [7]; read-out: pTGI (converted)): > 100 µM
